{"source": "ChEMBL document CHEMBL1123874", "about": "“Polychlorinated biphenyls and related compound interactions with specific binding sites for thyroxine in rat liver nuclear extracts” (J Med Chem, 1987)", "key": {"Rattus norvegicus [1]": {"system": "Rattus norvegicus", "assay": "Body weight was determined in TCDD-treated rats at a dose of 37 ug/Kg", "assay_type": "functional", "outline": "(§1)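 Male Sprague–Dawley rats (200–250 g, 6 weeks old), in groups of five, were dosed by gavage with TCDD at 0, 12, 25, 37 or 50 µg/kg body weight in corn oil (0.1 mL/kg). Controls received corn oil alone. Animals were killed by CO2 9 days after dosing.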"}, "Rattus norvegicus [2]": {"species_on_record": "Rattus norvegicus", "assay": "Body weight (after treatment) was determined", "assay_type": "functional", "outline": "as §1"}, "Rattus norvegicus [3]": {"species_on_record": "Rattus norvegicus", "assay": "Number of T4 binding sites in rat liver from TCDD treated rats", "assay_type": "functional", "outline": "(§2)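 Male Sprague–Dawley rats (200–250 g), five per group, gavaged with TCDD (0, 12, 25, 37 or 50 µg/kg) in corn oil at 0.1 mL/kg; controls got corn oil. Livers were taken after 9 days and pooled per group. Nuclear extract (10 µg protein, buffer B, pH 7.6) was incubated 2 h at 25 °C with 0.1–2.4 nM [125I]T4. Bound ligand was isolated on Sephadex G-25, specific binding taken as total minus excess-T4, Scatchard analysis, duplicates.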"}, "Rattus norvegicus [4]": {"system": "Rattus norvegicus", "assay": "Liver weight was determined in TCDD-treated rat at a dose of 12 ug/Kg", "assay_type": "functional", "outline": "as §1"}, "Rattus norvegicus [5]": {"system": "Rattus norvegicus", "assay": "Serum T4 level was determined in TCDD-treated rat at a dose of 25 ug/Kg", "assay_type": "functional, organism-based", "outline": "as §1"}, "[6]": {"assay": "Binding affinity of [125I]-T4 to rat liver nuclear extract at a dose of 37 ug/Kg", "outline": "as §2"}, "[7]": {"assay": "Binding affinity of [125I]T4 to rat liver nuclear extract (CONTROL)", "outline": "as §2"}, "[8]": {"assay": "Binding affinity of [125I]T4 to rat liver nuclear extract at a dose of 12 ug/Kg", "outline": "as §2"}, "Rattus norvegicus [9]": {"system": "Rattus norvegicus", "assay": "Number of T4 binding sites in rat liver from TCDD treated rats at a dose of 37 ug/Kg", "assay_type": "functional", "outline": "as §2"}, "Rattus norvegicus [10]": {"system": "Rattus norvegicus", "assay": "Serum T4 level was determined in TCDD-treated rat at a dose of 12 ug/Kg", "assay_type": "functional, organism-based", "outline": "as §1"}, "Rattus norvegicus [11]": {"system": "Rattus norvegicus", "assay": "Body weight was determined in TCDD-treated rat at a dose of 12 ug/Kg", "assay_type": "functional", "outline": "as §1"}, "[12]": {"assay": "Binding affinity of [125I]T4 to rat liver nuclear extract at a dose of 50 ug/Kg", "outline": "as §2"}, "Rattus norvegicus [13]": {"system": "Rattus norvegicus", "assay": "Number of T4 binding sites in rat liver from TCDD treated rats at a dose of 25 ug/Kg", "assay_type": "functional", "outline": "as §2"}, "Rattus norvegicus [14]": {"system": "Rattus norvegicus", "assay": "Liver weight was determined in TCDD-treated rats at a dose of 50 ug/Kg", "assay_type": "functional", "outline": "as §1"}, "Rattus norvegicus [15]": {"species_on_record": "Rattus norvegicus", "assay": "Liver weight was determined in rats", "assay_type": "functional", "outline": "as §1"}, "Rattus norvegicus [16]": {"system": "Rattus norvegicus", "assay": "Body weight was determined in TCDD-treated rats at a dose of 25 ug/Kg", "assay_type": "functional", "outline": "as §1"}, "Rattus norvegicus [17]": {"system": "Rattus norvegicus", "assay": "Serum T4 level was determined in TCDD-treated rat at a dose of 50 ug/Kg", "assay_type": "functional, organism-based", "outline": "as §1"}, "Rattus norvegicus [18]": {"system": "Rattus norvegicus", "assay": "Body weight was determined in TCDD-treated rats at a dose of 50 ug/Kg", "assay_type": "functional", "outline": "as §1"}, "Rattus norvegicus [19]": {"system": "Rattus norvegicus", "assay": "Serum T4 level was determined in TCDD-treated rat at a dose of 37 ug/kg", "assay_type": "functional, organism-based", "outline": "as §1"}, "Rattus norvegicus [20]": {"system": "Rattus norvegicus", "assay": "Number of T4 binding sites in rat liver from TCDD treated rats at a dose of 50 ug/Kg", "assay_type": "functional", "outline": "as §2"}, "[21]": {"assay": "Binding affinity of [125I]T4 to rat liver nuclear extract at a dose of 25 ug/Kg", "outline": "as §2"}, "Rattus norvegicus [22]": {"species_on_record": "Rattus norvegicus", "assay": "Serum T4 level was determined in rats", "assay_type": "functional, organism-based", "outline": "as §1"}, "Rattus norvegicus [23]": {"system": "Rattus norvegicus", "assay": "Liver weight was determined in TCDD-treated rats at a dose of 37 ug/Kg", "assay_type": "functional", "outline": "as §1"}, "Rattus norvegicus [24]": {"system": "Rattus norvegicus", "assay": "Number of T4 binding sites in rat liver from TCDD treated rats at a dose of 12 ug/Kg", "assay_type": "functional", "outline": "as §2"}, "Rattus norvegicus [25]": {"system": "Rattus norvegicus", "assay": "Liver weight was determined in TCDD-treated rats at a dose of 25 ug/Kg", "assay_type": "functional", "outline": "as §1"}}}
{"compound": "Clc1cc2c(cc1Cl)Oc1cc(Cl)c(Cl)cc1O2", "note": "[2,3,7,8-TETRACHLORODIBENZO-P-DIOXIN]", "values": [{"measurement": "Weight", "setting": "Rattus norvegicus [1]", "result": "<274", "unit": "g"}, {"measurement": "Weight", "setting": "Rattus norvegicus [2]", "result": 302, "unit": "g"}, {"measurement": "Activity", "setting": "Rattus norvegicus [3]", "result": "<3.24", "unit": "nM/mg"}, {"measurement": "Weight", "setting": "Rattus norvegicus [4]", "result": "<18.9", "unit": "g"}, {"measurement": "Serum T4", "setting": "Rattus norvegicus [5]", "result": "< 4.4", "unit": "µg/dL"}, {"measurement": "Kd", "setting": "[6]", "result": 0.69, "unit": "nM"}, {"measurement": "Kd", "setting": "[7]", "result": 0.7, "unit": "nM"}, {"measurement": "Kd", "setting": "[8]", "result": 0.48, "unit": "nM"}, {"measurement": "Activity", "setting": "Rattus norvegicus [9]", "result": "<8.71", "unit": "nM/mg"}, {"measurement": "Serum T4", "setting": "Rattus norvegicus [10]", "result": "< 5.6", "unit": "µg/dL"}, {"measurement": "Weight", "setting": "Rattus norvegicus [11]", "result": 293, "unit": "g"}, {"measurement": "Kd", "setting": "[12]", "result": 0.72, "unit": "nM"}, {"measurement": "Activity", "setting": "Rattus norvegicus [13]", "result": "<4.12", "unit": "nM/mg"}, {"measurement": "Weight", "setting": "Rattus norvegicus [14]", "result": "<19.9", "unit": "g"}, {"measurement": "Weight", "setting": "Rattus norvegicus [15]", "result": 15.1, "unit": "g"}, {"measurement": "Weight", "setting": "Rattus norvegicus [16]", "result": "<273", "unit": "g"}, {"measurement": "Serum T4", "setting": "Rattus norvegicus [17]", "result": "< 4.2", "unit": "µg/dL"}, {"measurement": "Weight", "setting": "Rattus norvegicus [18]", "result": "<271", "unit": "g"}, {"measurement": "Serum T4", "setting": "Rattus norvegicus [19]", "result": "< 4.1", "unit": "µg/dL"}, {"measurement": "Activity", "setting": "Rattus norvegicus [20]", "result": "<6.65", "unit": "nM/mg"}, {"measurement": "Kd", "setting": "[21]", "result": 0.56, "unit": "nM"}, {"measurement": "Serum T4", "setting": "Rattus norvegicus [22]", "result": 7.6, "unit": "µg/dL"}, {"measurement": "Weight", "setting": "Rattus norvegicus [23]", "result": "<19.3", "unit": "g"}, {"measurement": "Activity", "setting": "Rattus norvegicus [24]", "result": "<4.06", "unit": "nM/mg"}, {"measurement": "Weight", "setting": "Rattus norvegicus [25]", "result": "<18.3", "unit": "g"}]}
